Source: PubChem (Broad Institute)
A selection: hits, their analogues and other compounds. The true share with any hit is near 5.8%.
T cruzi growth-1 – inhibitors of T. cruzi proliferation; T. cruzi beta-gal in NIH3T3, GalScreen luminescence, 90 h; inhibition, % at 8.34 µM; 5.9% of 77,000 active; AID 624255;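 active = mean inhibition above about 93%, with at least 55% of replicates each passing it, limit read from the data, passing the limit was not always enough; inconclusive = only one of those two conditions holds; inactive = neither condition holds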
Pf Dd2 growth – inhibitors of Plasmodium falciparum Dd2 growth | P. falciparum Dd2 growth, SYBR Green, 72 h; active compounds read low | activity change, % at 10 µM | 2.3% of 94,000 active; in the data active = activity change below about -80%; inconclusive = no clear call, values can overlap the other calls
GASC1 inh – blocks human GASC-1 (KDM4C) demethylase activity | GST-KDM4C 2-372, H3K9me3 peptide, LANCE TR-FRET | inhibition, % at 12.5 µM | 0.15% of 96,000 active;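 active = mean replicate inhibition above about 25%, with at least 55% of replicates also reaching it, limit read from the data, passing the limit was not always enough; inconclusive = only one of those two conditions met; inactive = neither condition met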
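System – N-terminal GST-fused human GASC-1 (KDM4C) fragment, residues 2-372 · Input – enzyme final amount 10 nM · Technique – LANCE TR-FRET, Eu antibody, ULight-streptavidin, EDTA, ex 340 nm, em 618/671 nm · Medium – HEPES buffer, pH 7.5, plus ascorbate · Incubation – enzyme reaction 30 min, then detection 60 min, both room temperature · Reagent – H3K9me3 peptide with Fe(II)/2OG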
IDH1 R132H inh – IDH1 R132H (human) inhibition. inhibition, % at 10 µM. O75874. IDH1 R132H reductase, diaphorase/resazurin fluorescence, 60 min. 0.18% of 70,000 active. AID 624101; in the data active = inhibition above about 34%; inconclusive = no clear call, values can overlap the other calls; inactive = below about 11%
Target sequence (O75874 whole entry R132H): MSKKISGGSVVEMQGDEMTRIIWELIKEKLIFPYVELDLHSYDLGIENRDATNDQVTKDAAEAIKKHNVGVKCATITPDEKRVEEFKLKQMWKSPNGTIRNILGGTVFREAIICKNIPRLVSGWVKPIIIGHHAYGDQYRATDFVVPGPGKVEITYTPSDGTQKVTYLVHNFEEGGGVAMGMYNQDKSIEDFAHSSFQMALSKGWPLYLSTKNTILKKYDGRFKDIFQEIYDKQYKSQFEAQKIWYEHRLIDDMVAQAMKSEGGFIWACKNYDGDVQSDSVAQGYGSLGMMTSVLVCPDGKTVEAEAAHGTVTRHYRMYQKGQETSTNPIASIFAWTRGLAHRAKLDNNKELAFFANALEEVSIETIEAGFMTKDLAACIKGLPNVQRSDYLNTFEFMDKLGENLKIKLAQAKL
T cruzi growth-2 – blocks T. cruzi growth in NIH3T3 host cells | shares compounds with T cruzi growth-1 | T. cruzi beta-gal in NIH3T3, GalScreen luminescence, 90 h | inhibition, % at 8.35 µM | 72% of 5,600 active;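 active = mean replicate inhibition above about 95% and at least 55% of replicates individually reaching it, limit read from the data; inconclusive = only one of the two criteria is met; inactive = neither criterion is met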
T cruzi growth-3 – Trypanosoma cruzi proliferation inhibition. inhibition, % at 2.09 µM. 21% of 5,600 active. T. cruzi beta-gal in NIH3T3, GalScreen luminescence, 90 h. shares compounds with T cruzi growth-1;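 active = mean inhibition above about 95%, with at least 55% of replicates also reaching it, limit read from the data; inconclusive = meets just one of the two conditions; inactive = meets neither condition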
NIH3T3 tox – kills mouse NIH/3T3 fibroblasts; shares compounds with T cruzi growth-1; NIH/3T3 viability, CellTiter-Glo ATP luminescence, 90 h; cytotoxicity (signal decrease), % at 8.35 µM; 14% of 5,600 active; AID 651742;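 active = mean signal decrease across replicates above about 35% based on untreated-well scatter, with enough replicates individually passing, limit read from the data; inconclusive = no rule stated though some were filed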
3T3 cytotox 2 – NIH/3T3 (mouse) viability loss. shares compounds with T cruzi growth-1. NIH/3T3 viability, CellTiter-Glo ATP luminescence, 90 h. inhibition, % at 24.9 µM. 56% of 5,600 active. AID 651744;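 active = mean loss of cell viability signal at or above a set limit, and enough replicates individually reaching it; inconclusive = meets only the mean limit or only the replicate share; inactive = meets neither condition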
Hits are given with their value.

`N#C/C(=C(\O)COc1ccccc1)c1nc2ccccc2[nH]1` gave IDH1 R132H inh inactive.
CC(C)CC#Cc1ccc2c(c1)O[C@H](CN(C)C(=O)C1CCCCC1)[C@@H](C)CN([C@H](C)CO)S2(=O)=O was read as T cruzi growth-1 118, Pf Dd2 growth inactive, GASC1 inh inactive, IDH1 R132H inh inactive, T cruzi growth-2 106, T cruzi growth-3 107, NIH3T3 tox inactive and 3T3 cytotox 2 105.
Screening C[C@@H]1CN([C@@H](C)CO)S(=O)(=O)c2ccc(C#Cc3ccccn3)cc2O[C@@H]1CN(C)Cc1ccccc1 returned T cruzi growth-1 108.0, Pf Dd2 growth inactive, GASC1 inh inactive, IDH1 R132H inh inactive, T cruzi growth-2 109.0, T cruzi growth-3 inactive, NIH3T3 tox 43.5 and 3T3 cytotox 2 inactive.
Screening COc1ccc2c3c(n(C)c2c1)[C@@H](CO)N(C(=O)C1CCC1)CC31CCN(Cc2cccc(F)c2)CC1 returned Pf Dd2 growth inactive and GASC1 inh inactive.
COc1ccc(S(=O)(=O)N(C)C[C@@H]2Oc3ccc(NS(=O)(=O)c4ccc(F)cc4)cc3CC(=O)N([C@@H](C)CO)C[C@@H]2C)cc1 was read as T cruzi growth-1 inactive, Pf Dd2 growth inactive, GASC1 inh inactive and IDH1 R132H inh inactive.
Screening CCNC(=O)[C@H]1[C@H](CO)[C@H]2Cn3c(ccc(C4=CCCCC4)c3=O)[C@H]2N1C(=O)c1cnccn1 returned T cruzi growth-1 inactive, Pf Dd2 growth inactive and GASC1 inh inactive.
CCC(=O)N1CCCCN2[C@H](CO)[C@H](c3ccc(C#Cc4ccccc4)cc3)[C@@H]2C1 was read as T cruzi growth-1 117, Pf Dd2 growth inactive, GASC1 inh inactive, T cruzi growth-2 104, T cruzi growth-3 inactive, NIH3T3 tox 52 and 3T3 cytotox 2 58.
For O=S(=O)(c1cccc(F)c1)N1CC[C@@H]2[C@H]1c1cc(C#Cc3ccccc3F)ccc1N[C@@H]2CO the results were T cruzi growth-1 inconclusive, Pf Dd2 growth inactive, GASC1 inh inactive, T cruzi growth-2 inactive, T cruzi growth-3 108, NIH3T3 tox inactive and 3T3 cytotox 2 104.
`COc1ccccc1C#Cc1ccc([C@@H]2[C@@H](C#N)N(C(=O)C3CCCC3)[C@@H]2CO)cc1` gave Pf Dd2 growth inactive and GASC1 inh inactive.
Screening Cc1ccc(NC(=O)C(=O)NCCc2c[nH]c3ccccc23)cc1Cl returned IDH1 R132H inh inactive.
Screening C[C@@H]1CCCCO[C@@H](CN(C)S(=O)(=O)c2ccc(Cl)cc2)[C@@H](C)CN([C@H](C)CO)C(=O)c2cc(NS(=O)(=O)c3ccc(F)cc3)ccc2O1 returned T cruzi growth-1 inactive, Pf Dd2 growth inactive and GASC1 inh inactive.
For C[C@H](CO)N1C[C@H](C)[C@H](CN(C)Cc2cccc(F)c2)Oc2cc(C#Cc3ccccn3)ccc2S1(=O)=O the results were T cruzi growth-1 124.4, Pf Dd2 growth inactive, GASC1 inh inactive, T cruzi growth-2 103.3, T cruzi growth-3 103.4, NIH3T3 tox inactive and 3T3 cytotox 2 inactive.
For C[C@@H]1CN([C@@H](C)CO)S(=O)(=O)c2ccc(C#Cc3ccccc3F)cc2O[C@H]1CN(C)C(=O)Cc1ccccc1 the results were T cruzi growth-1 120, Pf Dd2 growth inactive, GASC1 inh inactive, IDH1 R132H inh inactive, T cruzi growth-2 102, T cruzi growth-3 110, NIH3T3 tox 56 and 3T3 cytotox 2 92.
CCn1c(SCC(=O)Nc2ccc(C)cc2)nnc1-c1ccc(N)cc1 was read as IDH1 R132H inh inactive.
For C[C@@H]1CN([C@@H](C)CO)C(=O)c2cc(N(C)C)ccc2O[C@@H](C)CCCCO[C@@H]1CN(C)S(C)(=O)=O the results were T cruzi growth-1 inactive and GASC1 inh inactive.
Screening COc1cccc(NC(=O)CSc2nnc(-c3ccncc3)n2-c2ccc(C)cc2)c1 returned IDH1 R132H inh inactive.
Screening Cc1cccc(CN2CCC(CNC(=O)c3cc4cc5ccc(C)cc5nc4o3)CC2)c1 returned IDH1 R132H inh inactive.
For Cc1c(NC(=O)CN(c2ccc(F)c(Cl)c2)S(C)(=O)=O)cccc1[N+](=O)[O-] the results were IDH1 R132H inh inactive.
For C[C@H](CO)N1C[C@H](C)[C@H](CN(C)C(=O)NC2CCCCC2)Oc2ncc(C#Cc3ccccc3)cc2C1=O the results were T cruzi growth-1 98, Pf Dd2 growth inactive, IDH1 R132H inh inactive, T cruzi growth-2 106, T cruzi growth-3 inactive, NIH3T3 tox 41 and 3T3 cytotox 2 58.
`N#Cc1cccc(-c2ccc([C@H]3[C@H](CO)N4CCCCN(S(=O)(=O)c5ccccc5)C[C@@H]34)cc2)c1` gave T cruzi growth-1 inactive, Pf Dd2 growth inactive and GASC1 inh inactive.
For C[C@H](CO)N1C[C@H](C)[C@H](CN(C)Cc2ccc(Cl)c(Cl)c2)OCc2ccccc2-c2c(n(C)c3ccccc23)C1=O the results were Pf Dd2 growth inactive and GASC1 inh inactive.
`OC[C@H]1[C@H](c2ccc(C#Cc3ccccc3F)cc2)[C@@H]2CN(CC3CCOCC3)CCCCN12` gave T cruzi growth-1 inconclusive, Pf Dd2 growth inactive, GASC1 inh inactive, T cruzi growth-2 106.1, T cruzi growth-3 inactive, NIH3T3 tox 41.1 and 3T3 cytotox 2 105.6.
Cc1ccccc1S(=O)(=O)N1C[C@@H](O)COC[C@@H]2O[C@H](CC(=O)N3CCN(C)CC3)CC[C@H]21 was read as T cruzi growth-1 inconclusive, GASC1 inh inactive, T cruzi growth-2 inactive, T cruzi growth-3 inactive, NIH3T3 tox inactive and 3T3 cytotox 2 inactive.
Screening CC(C)NC(=O)Nc1ccc2c(c1)C(=O)N([C@@H](C)CO)C[C@@H](C)[C@H](CN(C)C(=O)NC1CCCCC1)OCCCC[C@@H](C)O2 returned T cruzi growth-1 97, Pf Dd2 growth inactive, GASC1 inh inactive, IDH1 R132H inh inactive, T cruzi growth-2 inactive, T cruzi growth-3 inactive, NIH3T3 tox inactive and 3T3 cytotox 2 inactive.
Screening C[C@H](CO)N1C[C@H](C)[C@@H](CN(C)C(=O)C2CCC2)Oc2ncc(C#Cc3ccccc3F)cc2C1=O returned T cruzi growth-1 inactive, Pf Dd2 growth inactive, GASC1 inh inactive and IDH1 R132H inh inactive.
